Reference: ChEMBL document CHEMBL1154265, “Alkaloids from the leaves of Daphniphyllum subverticillatum” (J Nat Prod, 2009)
Calls of active or inactive are those of the source. The rule behind the calls is not given here.

Legend:
Bel-7402 = assay: Cytotoxicity against human Bel7402 cells after 72 hrs by sulforhodamine B assay; format: functional, cell-based
How it was run: (§1)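 SRB staining on A-549, BEL-7402 and HMEC (human microvascular endothelial) cells, run to earlier published protocols, with pseudolaric acid B as the positive control; IC50 values reported.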

HMEC = assay: Cytotoxicity against human HMEC cells after 72 hrs by sulforhodamine B assay; format: cell-based; conditions: for Activity: human, hmec; how it was run: as §1
P388 = assay: Cytotoxicity against mouse P388 cells after 72 hrs by MTT assay; format: functional, cell-based
How it was run: (§2)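 MTT read-out on HL-60 and P-388 cells, run to earlier published protocols, with pseudolaric acid B as the positive control; IC50 values reported.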

A549 = assay: Cytotoxicity against human A549 cells after 72 hrs by sulforhodamine B assay; format: functional, cell-based; how it was run: as §1
HL-60 = assay: Cytotoxicity against human HL60 cells after 72 hrs by MTT assay; format: functional, cell-based; how it was run: as §2

CC(C)[C@H]1CC[C@@]2(C)[C@@H]3C[C@@H](O)[C@]45CCC[C@H]4[C@@]2(CCC(=O)[C@]2(C)CO[C@]4(C)CCC2O4)[C@@H]1N5C3 [HYDROXYCODAPHNIPHYLLINE]
Activity (Bel-7402): inactive
Activity (HMEC): Non-toxic
Activity (P388): inactive
Activity (A549): inactive
Activity (HL-60): inactive

COC(=O)[C@@H]1C[C@@]23C(=O)[C@@H]4C[C@H]5N(C[C@@H](CCC6=C2[C@@H]1CC6)[C@]53COC(C)=O)C[C@H]4C [SUBDAPHNIDINE A]
Activity (Bel-7402): inactive
Activity (HMEC): Non-toxic
Activity (P388): inactive
Activity (A549): inactive
Activity (HL-60): inactive

CC(=O)O[C@@H]1CC[C@@]2(C)O[C@@H](O)[C@@]1(C)C2CC[C@@]12[C@@H]3NC4C(CC[C@@]45CCC[C@H]51)[C@]2(C)CC[C@@H]3C(C)C (stereo not given in full) [DAPHNILONGERIDINE]
IC50 (Bel-7402; Bel-7402, 72 h): 9.7 µM
IC50 (HMEC; Homo sapiens, HMEC): 2.7 µM
IC50 (P388; P388, 72 h): 2.4 µM
Activity (A549): inactive
IC50 (HL-60; HL-60, 72 h): 9.5 µM

CC[C@@]1(O)CC[C@@]2(CO1)[C@H]1CCC3=C4[C@H](C[C@@H]3O)[C@H](C(=O)OC)C[C@@]42CN(C)C1
Activity (Bel-7402): inactive
Activity (HMEC): Non-toxic
Activity (P388): inactive
Activity (A549): inactive
Activity (HL-60): inactive

COC(=O)CC[C@]12C3=CCC[C@@H]3CC[C@@H]3C=N[C@@H]1[C@@H](C(C)C)CC[C@@]32C [DAPHNEZOMINE L METHYL ESTER]
Activity (Bel-7402): inactive
Activity (HMEC): Non-toxic
Activity (P388): inactive
Activity (A549): inactive
Activity (HL-60): inactive
